This is an account of results in ChEMBL document CHEMBL5584271, “Synthesis and Biological Analysis of Iso-dimethyltryptamines in a Model of Light-Induced Retinal Degeneration” (2024).

Molecules are shown by their SMILES. The source made the active and inactive calls. The calls are words filed in the database; no cut-off is given here.

Test [1] concerns Mus musculus. Put plainly: Protection against light-induced retinal degeneration in dark-adaptated BALB/c albino mouse assessed as reduction in ONL thinning at 10 mg/kg, ip dosed preincubated with compound for 15 to 30 mins of mydriasis followed by exposure to bright light at 15kLux for 30 mins by […] relative to control. It is filed as functional. Details: scale not given: the % may be the effect or the level left. The conditions noted are these: time 45-60 min. The method, boiled down: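 Same LIRD protocol in BALB/c mice aged 5–8 weeks: 10 mg/kg ip in 25% DMSO/saline 30 min before 30 min of 15 kLux white light, with mydriatics given beforehand. OCT imaging one week later, centred on the optic nerve head. ONL thickness measured 500 μm from the ONH border and averaged over four quadrants. Compared with vehicle; Welch's ANOVA with Dunnett's T3.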

Test [2] deals with Mus musculus. Kind of test: Protection against light-induced retinal degeneration in dark-adaptated BALB/c albino mouse assessed as reduction in ERG a- and b-wave amplitude deterioration at 10 mg/kg, ip dosed preincubated with compound for 15 to 30 mins of mydriasis followed by exposure to bright light at 15kLux for 30 mins by electroretinography analysis relative to control. To be noted: time 45-60 min. It is filed as functional. Details: scale not given: the % may be the effect or the level left. The method, boiled down:
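BALB/c albino mice aged 5–8 weeks, dark-adapted overnight. Dosed 10 mg/kg ip in 25% DMSO/75% saline 30 min before light. Pupils dilated with metaoxedrin (20 mg/mL) plus tropicamide (4 mg/mL) at 30 and 15 min prior. Exposed to 15 kLux white light for 30 min, freely moving. ERG a- and b-wave amplitudes recorded one week later at 10 cd·s/m2 stimulus. Compared with vehicle; mean ± SEM.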

Test [3] has as its system Mus musculus. Put plainly: Protection against light-induced retinal degeneration in dark-adaptated BALB/c albino mouse assessed as reduction in ONL thinning at 10 mg/kg, ip dosed preincubated with compound for 15 to 30 mins of mydriasis followed by exposure to bright light at 15kLux for 30 mins by […]. The format is functional, organism-based. To be noted: time 45-60 min. In outline:
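Dark-adapted BALB/c albino mice (5–8 weeks) were dosed ip at 10 mg/kg (vehicle 25% DMSO/75% saline) 30 min before 30 min of 15 kLux white light. Pupils were dilated with metaoxedrine/tropicamide at 30 and 15 min prior. One week later, OCT centred on the optic nerve head measured ONL thickness 500 μm from the ONH border, averaged over four quadrants. Analysis used Welch's ANOVA with Dunnett's T3 tests.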

Test [4] concerns Mus musculus. Kind of test: Protection against light-induced retinal degeneration in dark-adaptated BALB/c albino mouse assessed as reduction in ERG a- and b-wave amplitude deterioration at 10 mg/kg, ip dosed preincubated with compound for 15 to 30 mins of mydriasis followed by exposure to bright light at 15kLux for 30 mins by electroretinography analysis. The conditions noted are these: time 45-60 min. It is filed as functional, organism-based. In outline: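 BALB/c albino mice (5–8 weeks) were dark-adapted overnight and given 10 mg/kg ip in 25% DMSO/75% saline 30 min before light. Pupils were dilated with metaoxedrine (20 mg/mL) plus tropicamide (4 mg/mL) at 30 and 15 min prior. Freely moving mice received 30 min of 15 kLux white light. ERG a- and b-wave amplitudes were recorded one week later (10 cd·s/m2 stimulus). Analysis used Welch's ANOVA with Dunnett's T3 post hoc tests.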

The target in test [5] is 5-hydroxytryptamine receptor 2A (Homo sapiens) (UniProt P28223). Kind of test: Binding affinity to 5-HT2A (unknown origin).
Sequence of 5-hydroxytryptamine receptor 2A (Homo sapiens) (P28223 whole entry): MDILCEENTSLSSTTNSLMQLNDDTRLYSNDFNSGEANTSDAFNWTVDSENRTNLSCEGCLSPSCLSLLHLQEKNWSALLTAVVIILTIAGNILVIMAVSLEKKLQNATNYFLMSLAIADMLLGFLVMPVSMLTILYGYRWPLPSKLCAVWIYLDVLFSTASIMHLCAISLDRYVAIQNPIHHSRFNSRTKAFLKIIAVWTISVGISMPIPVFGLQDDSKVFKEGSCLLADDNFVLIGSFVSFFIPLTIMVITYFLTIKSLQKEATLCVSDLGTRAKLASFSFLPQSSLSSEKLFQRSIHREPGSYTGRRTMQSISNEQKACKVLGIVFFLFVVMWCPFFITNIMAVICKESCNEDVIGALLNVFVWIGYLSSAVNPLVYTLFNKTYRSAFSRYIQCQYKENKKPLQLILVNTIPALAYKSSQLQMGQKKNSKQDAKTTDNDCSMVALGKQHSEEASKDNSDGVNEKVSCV
Test [6] addresses 5-hydroxytryptamine receptor 2B (Homo sapiens) (UniProt P41595). Put plainly: Binding affinity to 5-HT2B (unknown origin).
In test [7] the target is T1, 5-hydroxytryptamine receptor 1A (Homo sapiens) (UniProt P08908).
T1 sequence (whole entry): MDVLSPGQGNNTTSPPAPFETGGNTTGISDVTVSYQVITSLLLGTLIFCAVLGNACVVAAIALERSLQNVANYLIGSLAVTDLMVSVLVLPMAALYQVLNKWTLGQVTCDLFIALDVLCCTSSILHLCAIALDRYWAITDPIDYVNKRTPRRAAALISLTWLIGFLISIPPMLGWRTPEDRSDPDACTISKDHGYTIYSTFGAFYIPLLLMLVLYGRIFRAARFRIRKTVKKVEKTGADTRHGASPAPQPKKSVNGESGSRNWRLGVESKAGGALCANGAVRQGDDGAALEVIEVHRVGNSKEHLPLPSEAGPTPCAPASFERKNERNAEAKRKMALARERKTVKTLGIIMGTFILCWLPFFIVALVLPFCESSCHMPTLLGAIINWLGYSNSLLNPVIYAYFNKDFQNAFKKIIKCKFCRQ
Put plainly: Binding affinity to 5-HT1A (unknown origin).

Test [8] concerns the target T2, 5-hydroxytryptamine receptor 2C (Homo sapiens) (UniProt P28335).
T2 sequence (whole entry): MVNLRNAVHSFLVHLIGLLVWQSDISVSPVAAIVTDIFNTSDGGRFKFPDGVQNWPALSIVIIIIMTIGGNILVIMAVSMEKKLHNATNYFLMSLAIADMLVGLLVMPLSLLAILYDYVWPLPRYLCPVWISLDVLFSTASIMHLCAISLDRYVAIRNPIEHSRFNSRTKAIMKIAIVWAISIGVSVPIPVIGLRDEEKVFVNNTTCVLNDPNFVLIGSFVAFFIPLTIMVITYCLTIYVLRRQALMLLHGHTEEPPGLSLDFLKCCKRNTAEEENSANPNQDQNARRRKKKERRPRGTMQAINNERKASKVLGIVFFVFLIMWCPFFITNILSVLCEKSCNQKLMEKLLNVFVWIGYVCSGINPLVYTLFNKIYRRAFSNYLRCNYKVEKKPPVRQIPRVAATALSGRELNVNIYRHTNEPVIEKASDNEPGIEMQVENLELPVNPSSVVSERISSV
Put plainly: Binding affinity to 5-HT2C (unknown origin).

Sequence of 5-hydroxytryptamine receptor 2B (Homo sapiens) (P41595 whole entry): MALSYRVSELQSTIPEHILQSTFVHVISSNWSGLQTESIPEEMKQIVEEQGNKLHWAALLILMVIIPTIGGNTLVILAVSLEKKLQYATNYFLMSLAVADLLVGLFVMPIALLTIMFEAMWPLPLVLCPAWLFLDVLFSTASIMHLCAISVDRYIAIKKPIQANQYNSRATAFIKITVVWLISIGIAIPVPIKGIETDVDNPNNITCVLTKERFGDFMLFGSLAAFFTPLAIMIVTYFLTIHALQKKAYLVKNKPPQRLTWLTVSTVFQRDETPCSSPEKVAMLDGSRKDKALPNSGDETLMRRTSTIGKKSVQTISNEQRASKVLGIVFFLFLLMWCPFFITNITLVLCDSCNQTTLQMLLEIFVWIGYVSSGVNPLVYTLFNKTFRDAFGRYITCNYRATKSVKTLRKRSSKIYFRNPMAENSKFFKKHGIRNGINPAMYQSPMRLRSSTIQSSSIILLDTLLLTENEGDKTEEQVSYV

As to `CC(C)C[C@H]1C(=O)N2CCC[C@H]2[C@]2(O)O[C@](NC(=O)[C@@H]3C=C4c5cccc6[nH]c(Br)c(c56)C[C@H]4N(C)C3)(C(C)C)C(=O)N12` [BROMOCRIPTINE], the Activity in the test on Mus musculus [1] and in the test on Mus musculus [2] was 70% each time.

For `CN1C[C@]2(C)C[C@@]23c2cccc4[nH]cc(c24)C[C@H]13`, the result with Mus musculus [3] and in the test with Mus musculus [4] was Active.

For the molecule `CN1C[C@@]2(C)C[C@]23c2cccc4[nH]cc(c24)C[C@@H]13`, the result with Mus musculus [3] and in the test with Mus musculus [4] was Active.

Take `CN1C[C@H](CO)C=C2c3cccc4[nH]cc(c34)C[C@@H]21`: the result in the test with Mus musculus [3] and in the test on Mus musculus [4] was inactive.

In the case of `CN1C[C@H](CO)C=C2c3cccc4[nH]cc(c34)C[C@H]21`, the outcome in the test with Mus musculus [3] and in the test on Mus musculus [4] was Active.

Turning to `CN1C[C@@H](CO)C=C2c3cccc4[nH]cc(c34)C[C@@H]21`, the result in the test on Mus musculus [3] and in the test on Mus musculus [4] was inactive.

Take `CCN(CC)C(=O)[C@H]1CN(C)[C@H]2Cc3c[nH]c4cccc(c34)[C@@H]1C2`: the outcome (in the test on Mus musculus [3]; in test [5]; in the test on Mus musculus [4]; in test [6]; in test [7]; in test [8]) was inactive.

For the molecule `CN(C)CCn1cc(Cc2ccccn2)c2ccc(F)cc21`, the result in the test on Mus musculus [3] and with Mus musculus [4] was inactive.

`CN1C[C@@H](CO)C=C2c3cccc4[nH]cc(c34)C[C@H]21`: the outcome with Mus musculus [3] and in the test with Mus musculus [4] was Active.

With `CN(C)CCn1cc(Cc2ccccn2)c2c(Br)cccc21`, the outcome in the test on Mus musculus [3] and in the test on Mus musculus [4] was Active.

For `CN(C)CCn1cc(Cc2ccccn2)c2cc(F)ccc21`, the result in the test with Mus musculus [3] and in the test on Mus musculus [4] was inactive.
